The values below come from ChEMBL document CHEMBL1137812, “Leishmanicidal and antiplasmodial activity of constituents of Smirnowia iranica” (J Nat Prod, 2002).

As a reminder, the IC50 is the concentration that gives 50% inhibition. Low readings indicate greater potency in that assay, high ones weaker potency in that assay.

SMILES strings stand for the structures.

In data set [1] the test system is Leishmania donovani. The data set can be described thus: Antileishmanial activity against Leishmania donovani LV9 promastigotes after 96 hrs by MTT assay. In kind it is functional, organism-based. The conditions noted are these: LV9, 96 h. An outline of the steps:
(§1)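 Promastigotes recovered from liquid-nitrogen cryopreservation were exposed to compounds for 96 h. Parasite viability was read by MTT.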
(Tetrazolium assays rely on reduction of a dye to a coloured formazan, in cell work by metabolically active cells.)

Data set [2] has as its system Leishmania infantum. The data set can be described thus: Antileishmanial activity against Leishmania infantum D.SCH promastigotes after 96 hrs by MTT assay. The format is functional, organism-based. An outline of the steps: as §1
Another data set relates to Leishmania major. The data set can be described thus: Antileishmanial activity against Leishmania major LV39 promastigotes after 96 hrs by MTT assay. In kind it is functional, organism-based. The conditions noted are these: LV39, 96 h. The method in brief: as §1
Data set [3] deals with Leishmania donovani. In words: Antileishmanial activity against Leishmania donovani LV9 amastigotes infected in mouse RAW 264.7 cells after 72 hrs by MTT assay. In kind it is functional, organism-based. The method in brief:
(§2)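 RAW 264.7 macrophages infected in vitro with stationary-phase promastigotes, seeded at 1 × 10^5 cells per well in RPMI with 10% fetal calf serum and held 24 h at 37 °C for amastigote transformation. Compounds added, duplicate wells, 72 h at 37 °C. Cells lysed with 0.008% SDS, then post-lysis medium added and plates held 3-4 days at 25 °C. Recovered promastigotes quantified by MTT.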

The subject of data set [4] is Leishmania infantum. In words: Antileishmanial activity against Leishmania infantum D.SCH amastigotes infected in mouse RAW 264.7 cells after 72 hrs by MTT assay. In kind it is functional, organism-based. An outline of the steps: as §2
Another data set relates to RAW264.7. The data set can be described thus: Cytotoxicity against mouse macrophage RAW264.7 cells after 48 hrs by MTT assay. The format is cell-based. As to conditions: RAW264.7, 48 h. An outline of the steps: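 Noninfected RAW 264.7 cells were run in parallel with the intracellular amastigote assay and exposed to compounds for 48 h. Viable cells were quantified by MTT.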

For the next data set, the system named is Plasmodium falciparum. In words: Antiplasmodial activity against chloroquine-sensitive Plasmodium falciparum 3D7 after 48 hrs as reduced [3H]phenylalanine uptake.
Data set [5] is described as follows: Toxicity in human erythrocytes assessed as morphological changes up to 67 uM after 48 hrs by Giemsa staining. In kind it is cell-based. The conditions noted are these: erythrocyte.
Data set [6] in a line: Toxicity in human erythrocytes assessed as morphological changes at IC50 after 48 hrs by Giemsa staining. The format is cell-based. The conditions noted are these: erythrocyte.
Data set [7] is described as follows: Toxicity in human erythrocytes assessed as formation of echinocytes and ghost cells at 130 to 300 uM after 48 hrs by Giemsa staining. The format is cell-based. The conditions noted are these: erythrocyte.

Regarding `C/C=C/C1=C(OC)C(=O)C(OC)=C(OC)C1=O`, the IC50 with Leishmania donovani [1] is 97 µM; in the data set on Leishmania infantum [2], 74 µM; in the data set on Leishmania major, 72 µM; in the data set with Leishmania donovani [3], above 800 µM; in the data set on Leishmania infantum [4] it was above 800 µM; in the data set on RAW264.7, 256 µM. The compound further returned a half-maximal inhibitory concentration (IC50) in the data set on Plasmodium falciparum above 200 µM.
Regarding `C/C=C/c1cc(O)c(OC)c(OC)c1`, the IC50 in the data set on Leishmania donovani [1] was 395 µM; in the data set on Leishmania infantum [2], 267 µM; with Leishmania major, 372 µM; in the data set on Leishmania donovani [3] it was above 800 µM; in the data set with Leishmania infantum [4], above 800 µM; with RAW264.7, 281 µM. For the same compound, the IC50 in the data set with Plasmodium falciparum was above 200 µM.
In the case of `C/C=C/c1cc(OC)c(OC)c(O)c1OC`, the IC50 in the data set with Leishmania donovani [1] is 232 µM; in the data set with Leishmania infantum [2], 198 µM; with Leishmania major it was 387 µM; in the data set on Leishmania donovani [3] it was 589 µM; in the data set on Leishmania infantum [4], above 800 µM; with RAW264.7, 125 µM. In addition, the IC50 in the data set with Plasmodium falciparum was above 200 µM.
Take `COc1ccc([C@@H]2COc3c(ccc(O)c3CC=C(C)C)C2)c(OC)c1O`: the IC50 in the data set on Leishmania donovani [1] worked out at 6.9 µM; in the data set on Leishmania infantum [2] it was 9.2 µM; in the data set on Leishmania major it was 7.9 µM; in the data set with Leishmania donovani [3], 99 µM; with Leishmania infantum [4], 109 µM; with RAW264.7, 218 µM. The compound also returned an IC50 with Plasmodium falciparum of 10.3 µM. The Activity entry in [5] is given as “Non-toxic”.
In the case of `C[C@@H]1[C@H](O)[C@@H](C)/C=C/C=C/C=C/C=C/C=C/C=C/C=C/[C@H](O[C@@H]2O[C@H](C)[C@@H](O)[C@H](N)[C@@H]2O)C[C@@H]2O[C@](O)(C[C@@H](O)C[C@@H](O)[C@H](O)CC[C@@H](O)C[C@@H](O)CC(=O)O[C@H]1C)C[C@H](O)[C@H]2C(=O)O` [AMPHOTERICIN B], the IC50 in the data set with Leishmania infantum [2] was found to be 0.02 µM; in the data set on Leishmania major it was 0.03 µM; in the data set with Leishmania donovani [3], 0.04 µM; with Leishmania infantum [4], 0.04 µM.
With `COc1ccc([C@@H]2COc3c(ccc4c3C=CC(C)(C)O4)C2)c(OC)c1O` [GLYASPERIN H], the 50% inhibitory concentration (IC50) in the data set with Leishmania donovani [1] turned out to be 25.3 µM; in the data set on Leishmania infantum [2] it was 14.2 µM; with Leishmania major, 23.7 µM; with Leishmania donovani [3], 77 µM; in the data set on Leishmania infantum [4] it was 89 µM; in the data set with RAW264.7, 172 µM. In the data set on Plasmodium falciparum, this compound showed an IC50 of 33.3 µM. Further, the Activity entry in data set [6] is recorded as “Non-toxic”; in data set [7], “Toxic”.
Consider `COc1ccc([C@@H]2COc3c(ccc4occc34)C2)c(OC)c1O` [SMIRANICIN], for which the IC50 came out at 22.9 µM in the data set with Leishmania donovani [1]; 11.3 µM with Leishmania infantum [2]; 17.4 µM in the data set with Leishmania major; 112 µM in the data set with Leishmania donovani [3]; 81 µM in the data set with Leishmania infantum [4]; 193 µM in the data set with RAW264.7. The compound further displayed an IC50 in the data set with Plasmodium falciparum of 57.6 µM. Besides, the Activity result in data set [6] is recorded as “Non-toxic”; in data set [7], “Toxic”.
